# aDG glyco up: alpha-DG glycosylation activation; Pro5-aDG cells, alpha-DG glycosylation AlphaScreen (IIH6); 0% Pro5, 100% B10-LARGE cell signal; activation, % at 10 µM; 360,000 tested, 0.22% active; AID 624168;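 active = activation of at least 8% versus controls, or a plate z-score of at least 8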;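 also: Pro5 are CHO cells carrying HIG-tagged alpha-DG that lacks glycosylation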
# NR2E3 ag-1: activates human NR2E3 receptor | 360,000 tested, 0.35% active | inhibition of corepressor binding, % at 3.98 µM | CHO-S Gal4-NCOR/VP16-NR2E3 two-hybrid, luciferase | Q9Y5X4;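 active = inhibition above the mean of all tested compounds plus 3 SD, cut at about 70% in these data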;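 also: higher means lower luciferase signal from less NR2E3 corepressor binding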
# Target sequence (Q9Y5X4 whole entry, looked up, the tested form may be a part): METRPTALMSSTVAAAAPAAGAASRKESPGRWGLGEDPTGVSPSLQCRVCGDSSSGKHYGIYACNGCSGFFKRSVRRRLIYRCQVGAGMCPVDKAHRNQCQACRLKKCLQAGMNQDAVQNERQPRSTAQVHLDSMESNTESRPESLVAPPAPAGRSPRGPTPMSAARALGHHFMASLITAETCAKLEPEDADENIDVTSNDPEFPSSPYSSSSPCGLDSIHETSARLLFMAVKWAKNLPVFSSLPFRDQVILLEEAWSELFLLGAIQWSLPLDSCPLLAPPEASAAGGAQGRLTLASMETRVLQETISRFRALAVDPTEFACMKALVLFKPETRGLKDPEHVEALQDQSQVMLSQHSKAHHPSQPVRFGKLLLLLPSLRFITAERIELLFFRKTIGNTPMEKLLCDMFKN
# MPTP block: permeability transition pore inhibition. isolated mouse mitochondria, Ca2+ swelling absorbance, 30 min. inhibition, % at 10 µM. 360,000 tested, 1.4% active. AID 602449;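 active = inhibition of 50% or more, scaled per plate between neutral and stimulator controls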
# 697 NFkB inh: inhibitors of the PMA/ionomycin-induced NF-kB reporter in 697 B cells; 697 B-cell NF-kB luciferase reporter, 16 h; inhibition, % at 4 µM; 330,000 tested, 0.33% active; in the data active = inhibition above about 35%
# NR2E3 ag-2: activates human photoreceptor nuclear receptor NR2E3 | AID 2300 | 320,000 tested, 0.12% active | inhibition of corepressor binding, % at 4.78 µM | Q9Y5X4 | GST-NR2E3/biotin-RetCOR TR-FRET, 1536-well;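 active = percent inhibition above the cutoff of mean plus 3 SD of all tested compounds, set per screening campaign, cut at about 20% in these data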
#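 Material: NR2E3–RetCOR corepressor complex / Amount: 1.35 nM GST-NR2E3 / Medium: Tris pH 7.5 / Compound: single nominal compound dose of 4.8 µM / Incubation: 5 h at 4 °C / Technique: TR-FRET, Eu(K)-anti-GST donor, streptavidin-D2 acceptor, ex 340, em 617/671 nm / Read-out basis: percent loss of FRET ratio relative to control wells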
# Jurkat NFkB inh: inhibitors of the PMA/ionomycin-induced NF-kB reporter in Jurkat cells. PMA/ionomycin-induced NF-kB luciferase reporter, luminescence. inhibition, % at 4 µM. 330,000 tested, 0.53% active. AID 435003; in the data active = inhibition above about 50%
# NR2E3 ag conf: confirmation of human NR2E3 agonists; shares compounds with NR2E3 ag-1; CHO-S mammalian two-hybrid NR2E3-NCOR, luciferase luminescence; inhibition, % at 3.98 µM; 2,300 tested, 51% active; AID 624378;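 active = average inhibition above a cutoff equal to the mean inhibition of all tested compounds plus one SD, cut at about 70% in these data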
# GAL4-VP16 luc: GAL4-VP16 reporter inhibition in NR2E3 agonist counterscreen | CHO-S GAL4-VP16 luciferase reporter, luminescence | shares compounds with NR2E3 ag-1 | inhibition, % at 3.98 µM | 2,300 tested, 29% active;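 active = mean inhibition above a cutoff equal to the average over all tested compounds plus one standard deviation, cut at about 70% in these data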;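 also: luciferase from a UAS reporter driven by GAL4-VP16 transactivation; higher means less reporter light so more repression of VP16 activity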
# Numbers stand for hits; i = inactive; nt = no result given. Only some compounds are listed: those with a hit (about 2.4% of all), similar ones and a draw of the others.
SMILES,aDG glyco up,NR2E3 ag-1,MPTP block,697 NFkB inh,NR2E3 ag-2,Jurkat NFkB inh,NR2E3 ag conf,GAL4-VP16 luc
CCOC(=O)C1=CNS(=O)(=O)NC1c1ccc(C)cc1 (stereo not given),i,i,i,i,nt,nt,nt,nt
COc1ncnc2c1ncn2CCCNC1CCN(Cc2ccccc2)CC1,i,i,i,nt,nt,nt,nt,nt
COCCn1c(C)nnc1SCC(=O)Nc1ccccc1[N+](=O)[O-],i,i,i,i,i,i,nt,nt
CS(=O)(=O)N1CCCCC1c1cc(C(=O)Nc2cccc3c2CCCC3)no1 (stereo not given),i,i,i,nt,nt,nt,nt,nt
N#Cc1c(-c2ccccc2)cc(-c2ccccc2)nc1SCCC(=O)O,i,i,i,i,i,i,74.4,i
CSCc1cc(N(C)c2ccccc2)nc(-c2ccccn2)n1,i,108.6,i,i,i,i,i,i
CNC(=S)NN=C(C)c1ccc(OC)cc1O,i,72.3,i,nt,nt,nt,i,i
Cc1cn([C@@H](CCCCNC(=O)OC(C)(C)C)C(=O)NCCCCCCCCCCC(=O)N2CCN(C(=O)OC(C)(C)C)CC2)nn1,i,i,i,i,i,i,74.1,i
COc1ccc(CN2CCN(Cc3ccc(C(F)(F)F)cc3)CC2)cc1,i,i,i,i,i,i,nt,nt
CN1CCN(c2ccc(NC(=O)N3CCc4ccccc43)cc2)CC1,i,i,i,i,i,i,i,i
CCOC(=O)[C@@H]1[C@H]2COc3cc(OC)ccc3[C@@H]2N2C(=O)N(c3ccc(C(F)(F)F)cc3)C(=O)[C@]12C,i,i,i,i,i,i,nt,nt
O=C(CCc1nnc2n(Cc3ccccc3)c(=O)c3ccccc3n12)NCCN1CCOCC1,i,i,i,i,i,i,nt,nt
CCOc1ccc(C(=O)Nc2cnn(Cc3ccc(Cl)c(Cl)c3)c2)cc1,i,i,i,i,i,i,i,i
CC(=O)N1CC(C)Sc2ccc(S(=O)(=O)NCCc3cccc(C)c3)cc21 (stereo not given),i,79.0,i,i,i,i,77.4,i
CCOc1ccc(NS(=O)(=O)c2ccc3c(c2)N(C(C)=O)CCS3)cc1,i,i,i,i,i,i,i,i
COc1cccc(CNC(=O)CCC2CCCN(C(=O)CCn3cncn3)C2)c1 (stereo not given),i,i,i,i,i,i,nt,nt
COc1ccc2cc(C(=O)N3CCN(c4ccccc4OC)CC3)[nH]c2c1,i,i,i,i,i,i,nt,nt
CN(c1ccccc1)S(=O)(=O)c1ccc(Cl)c(C(=O)Nc2ccncc2)c1,i,76,i,i,i,i,i,i
Cc1cccc(NC(=O)c2cccc3c2-c2ccccc2C3=O)n1,i,i,i,i,i,i,nt,nt
CCOC(=O)[C@]12CCCC=C1N(CCc1ccc(OC)c(OC)c1)C(=O)[C@H](CC(=O)NCCCCc1ccccc1)C2,i,nt,i,nt,nt,nt,nt,nt
CC1=C(CC(=O)c2ccccc2)C(=O)c2ccccc2C1=O,i,i,i,i,i,i,i,i
COc1ccc(/C(C)=N/N=C(N)N)c(O)c1,i,i,i,i,i,i,nt,nt
Cc1cccc(NC(=S)N/N=C(\c2ccccc2)C(C)C)c1,i,i,i,i,i,i,i,i
Cc1ccccc1OC(=O)c1cccc(S(=O)(=O)N2CCN(C)CC2)c1,i,i,i,i,i,i,nt,nt
CCc1ccc(-c2nn(Cc3ccccc3)cc2C(=O)NCC2CCCO2)cc1 (stereo not given),i,i,i,i,i,i,nt,nt
SMILES,aDG glyco up,NR2E3 ag-1,MPTP block,697 NFkB inh,NR2E3 ag-2,Jurkat NFkB inh,NR2E3 ag conf,GAL4-VP16 luc
C=CCC1(CC=C)CCCN1C(=O)c1cc(COc2ccc(F)c(F)c2)on1,i,i,i,i,i,i,nt,nt
COc1ccc(C)cc1N=Nc1ccc(O)c2ncccc12,i,i,i,nt,nt,nt,nt,nt
COc1cc2c(cc1OC)C(COc1ccc(F)cc1)N(C(C)=O)CC2 (stereo not given),i,i,i,i,i,i,nt,nt
CN(C)c1ccc(NC(=O)CSc2nc3ccccc3c(=O)n2C2CCCCC2)cc1,i,i,i,i,i,i,nt,nt
COc1ccc(S(=O)(=O)N(C)C[C@@H]2OCc3cnnn3CCCC(=O)N([C@@H](C)CO)C[C@H]2C)cc1,i,i,i,nt,nt,nt,nt,nt
CCOc1cccc2cc(-c3csc(NC(=O)CCC(=O)N4CCC(C)CC4)n3)c(=O)oc12,i,i,i,i,i,i,nt,nt
CC(=O)Nc1ccc(S(=O)(=O)NCCC(=O)OCc2csc(CC(=O)Nc3ccccc3C)n2)cc1,i,i,i,i,i,i,nt,nt
CCN1CCc2c(sc(NC(=O)c3ccc(S(=O)(=O)N4CCOCC4)cc3)c2C(=O)OC)C1,i,i,i,i,i,i,nt,nt
Cc1ccc(OCc2cc(C(=O)NC3CCCCC3)no2)cn1,i,83,i,i,i,i,i,i
Cc1ccc(-n2ncc3c(NCc4ccco4)ncnc32)c(C)c1,i,i,i,i,i,i,nt,nt
CC(C(=O)N1CCN(c2ccc(Cl)cc2)CC1)c1ncc(C(F)(F)F)cc1Cl (stereo not given),i,80.7,i,i,i,i,76.0,i
Cc1nc(NCc2ccc3c(c2)OCO3)c2oc3ccccc3c2n1,i,i,i,i,i,i,i,i
Nc1nc(=S)c2ncn(C3OC(CO)C(O)C3O)c2[nH]1 (stereo not given),i,i,i,nt,i,nt,i,i
Cc1cccc(-c2ccc([N+](=O)[O-])cc2CN2CCN(c3ncc(Cc4ccccc4)cn3)CC2)c1,i,nt,i,nt,nt,nt,nt,nt
CCCCc1ccc(S(=O)(=O)NCCc2ccncc2)cc1,i,i,i,i,i,i,72.5,i
N#CCCC(CCC#N)(CCC#N)c1cc[n+](CCc2ccccn2)cc1,i,i,i,i,i,i,nt,nt
c1ccc(-c2nc(NCc3ccco3)c3ccccc3n2)nc1,i,83.0,i,i,i,i,i,i
CN(CCc1ccccc1)C(=O)c1cccc(NC(=O)Cc2cccc(NC(=O)C3CCN(C(=O)C4CCCCC4)CC3)c2)c1,i,i,i,nt,nt,nt,nt,nt
CCCCOc1ncnc2c1[nH]c1ccccc12,i,78.8,i,i,i,i,92.4,i
Cc1ccccc1C(=O)N1CCN(c2ccc(NC(=O)c3ccc4c(c3)OCO4)cc2)CC1,i,75.3,i,i,i,i,91.1,i
CCC(Cc1ccccc1)NS(=O)(=O)c1c(C)nc2scc(C)n2c1=O (stereo not given),i,i,i,i,i,i,nt,nt
Cc1cc(NC(=O)CSc2nnc(Cc3ccccc3)n2C)no1,i,i,i,i,i,i,nt,nt
Cc1ccc(OCC(=O)Nc2ccc3c(c2)OCCO3)cc1C,i,i,i,i,i,i,i,i

# High-throughput results deposited in PubChem by several laboratories.
